{"data": "Measured values of several laboratories", "read-out": "cell growth or viability", "note": "Protocols differ between the studies behind these lines."}
{"SMILES": "CC[C@@]1(OC(=O)C(C)c2cccc(C(=O)c3ccccc3)c2)C(=O)OCc2c1cc1n(c2=O)Cc2cc3cc4c(cc3nc2-1)OCO4 (stereo partly shown)", "cell line": "HCT-116", "assay": "MTT", "endpoint": "IC50", "value": "302 nM"}
{"SMILES": "Cc1cccc(-n2ncc(Cl)c(Cl)c2=O)c1", "cell line": "PC-9", "assay": "resazurin", "conditions": "96 h", "endpoint": "IC50", "value": "650 nM"}
{"SMILES": "N.N.[Cl][Pt][Cl]", "cell line": "HCT-116", "conditions": "24 h", "endpoint": "IC50", "value": "35600 nM"}
{"SMILES": "Cc1ccc2c(CNCC3(N4CCCC4)COC3)c[nH]c2c1", "cell line": "U-87 MG", "conditions": "30 µM, 48 h", "endpoint": "viability", "value": "27.6%"}
{"SMILES": "CC(C)C[C@@H]1NC(=O)[C@H](Cc2ccccc2)NC(=O)[C@H](CCCCN)NC(=O)[C@H](CC(C)C)NC(=O)[C@H](C(C)C)NC1=O", "cell line": "HCT-116", "assay": "thymidine uptake", "conditions": "10 µM, 72 h", "endpoint": "inhibition", "value": "0%"}
{"SMILES": "CC[C@@]1(OC(=O)C(C)c2ccc(CC(C)C)cc2)C(=O)OCc2c1cc1n(c2=O)Cc2cc3cc4c(cc3nc2-1)OCO4 (stereo partly shown)", "cell line": "HCT-116", "assay": "MTT", "endpoint": "IC50", "value": "> 5000 nM"}
{"SMILES": "Cc1cccc2[nH]cc(CNCC3(N4CCCC4)COC3)c12", "cell line": "U-87 MG", "conditions": "30 µM, 48 h", "endpoint": "viability", "value": "52.5%"}
{"SMILES": "CC[C@@]1(OC(=O)[C@@H](N)Cc2ccccc2)C(=O)OCc2c1cc1n(c2=O)Cc2cc3cc4c(cc3nc2-1)OCO4", "cell line": "HCT-116", "assay": "MTT", "endpoint": "IC50", "value": "38 nM"}
{"SMILES": "CC1=C(O)C(=O)C=C2C1=CC=C1[C@@]2(C)CC[C@@]2(C)[C@@H]3C[C@](C)(C(=O)O)CC[C@]3(C)CC[C@]12C", "cell line": "AGS", "assay": "MTT", "conditions": "48 h", "endpoint": "IC50", "value": "390 nM"}
{"SMILES": "CCCc1cc(=O)n2nc(NCc3c(F)cc(Cl)cc3F)c(C#N)c2[nH]1", "cell line": "U-87 MG", "assay": "ATP luminescence", "conditions": "72 h", "endpoint": "IC50", "value": "> 50000 nM"}
{"SMILES": "COc1cc2c(c3c1C(=O)C[C@@H](c1ccccc1)O3)[C@H]1[C@@H](O2)OC(C)(C)[C@@H]1OC(C)=O", "cell line": "Raji", "assay": "MTS", "conditions": "48 h", "endpoint": "IC50", "value": "> 10000 nM"}
{"SMILES": "Cc1cc(N(CCO)CCO)ccc1C=O", "cell line": "SN12K1", "endpoint": "IC50", "value": "> 10 µg/mL"}
{"SMILES": "CC[C@@]1(OC(=O)[C@@H]2CCCN2)C(=O)OCc2c1cc1n(c2=O)Cc2cc3cc4c(cc3nc2-1)OCO4", "cell line": "HCT-116", "assay": "MTT", "endpoint": "IC50", "value": "125 nM"}
